# Source: ChEMBL document CHEMBL1154792, “chi-Conopeptide pharmacophore development: toward a novel class of norepinephrine transporter inhibitor (Xen2174) for pain” (J Med Chem, 2009)
# Active and inactive are the calls of the source. The rule behind the calls is not given here. Where a SMILES comes first, the peptide text is derived from it. Bridges are numbered along the chain shown (N, C = ends). [ ]: non-standard residue; d: D form. Pro(3S-OH) = O=C(O)[C@H]1NCC[C@@H]1O; Cha = N[C@@H](CC1CCCCC1)C(=O)O; pGlu = O=C1CC[C@@H](C(=O)O)N1
# Molecular target: Sodium-dependent noradrenaline transporter (Homo sapiens, UniProt P23975)
# Test: Displacement of [3H]nisoxetine from human NET expressed in COS7 cells
# Assay type: cell-based
# Settings: COS-7
# Summary of the method: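 Membranes from COS-7 cells transfected with human NET were incubated with [3H]nisoxetine (4.3 nM) with or without peptide (1 nM to 100 μM, triplicate) for 1 h at RT. Filter-retained radioactivity was counted by liquid scintillation, and values are given as pIC50. Data are means of 2–5 experiments in triplicate; peptide concentration was set by calibrated HPLC at 214 nm.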
# Sodium-dependent noradrenaline transporter, sequence (P23975 whole entry): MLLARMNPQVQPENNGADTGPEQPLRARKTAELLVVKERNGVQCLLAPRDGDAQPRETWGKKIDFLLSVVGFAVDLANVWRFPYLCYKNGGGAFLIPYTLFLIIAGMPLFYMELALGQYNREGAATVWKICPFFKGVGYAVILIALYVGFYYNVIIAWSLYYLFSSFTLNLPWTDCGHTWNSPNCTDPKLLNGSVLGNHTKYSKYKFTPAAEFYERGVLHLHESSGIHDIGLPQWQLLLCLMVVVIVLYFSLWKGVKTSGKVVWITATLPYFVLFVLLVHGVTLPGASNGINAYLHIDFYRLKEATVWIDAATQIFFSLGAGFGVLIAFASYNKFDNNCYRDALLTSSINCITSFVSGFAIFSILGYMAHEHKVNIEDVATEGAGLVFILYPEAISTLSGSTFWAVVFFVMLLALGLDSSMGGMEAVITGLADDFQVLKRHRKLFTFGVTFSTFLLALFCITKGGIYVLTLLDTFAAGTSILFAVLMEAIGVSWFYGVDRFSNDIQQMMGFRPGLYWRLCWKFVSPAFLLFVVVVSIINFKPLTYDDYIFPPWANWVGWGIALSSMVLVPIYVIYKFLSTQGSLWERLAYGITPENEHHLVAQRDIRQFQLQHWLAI
row,Structure (SMILES),Activity
1,CC(C)C[C@@H]1NC(=O)[C@H](CCCCN)NC(=O)[C@H](C(c2ccccc2)c2ccccc2)NC(=O)CNC(=O)[C@@H]2CSSC[C@H](NC1=O)C(=O)N[C@@H](Cc1cnc[nH]1)C(=O)N1CC[C@H](O)[C@H]1C(=O)N[C@H](C(=O)O)CSSC[C@H](NC(=O)[C@@H](NC(=O)CNC(=O)[C@@H]1CCC(=O)N1)C(C)C)C(=O)N2,inactive
2,"CC(C)C[C@@H]1NC(=O)CNC(=O)[C@@H]2CSSC[C@H](NC(=O)[C@H](CC(C)C)NC(=O)[C@H](CCCCN)NC1=O)C(=O)N[C@@H](Cc1cnc[nH]1)C(=O)N1CC[C@H](O)[C@H]1C(=O)N[C@H](C(=O)O)CSSC[C@H](NC(=O)[C@@H](NC(=O)CNC(=O)[C@@H]1CCC(=O)N1)C(C)C)C(=O)N2 ([pGlu]GVCCGLKLCH[Pro(3S-OH)]C-OH; disulfide 4-13, 5-10)",inactive
3,"COc1ccc(C[C@@H]2NC(=O)CNC(=O)[C@@H]3CSSC[C@H](NC(=O)[C@H](CC(C)C)NC(=O)[C@H](CCCCN)NC(=O)[C@H](Cc4ccc(O)cc4)NC2=O)C(=O)N[C@@H](Cc2c[nH]c4ccccc24)C(=O)N2CC[C@H](O)[C@H]2C(=O)N[C@H](C(=O)O)CSSC[C@H](NC(=O)[C@@H](NC(=O)CNC(=O)[C@@H]2CCC(=O)N2)C(C)C)C(=O)N3)cc1 ([pGlu]GVCCGY(Me)YKLCW[Pro(3S-OH)]C-OH; disulfide 4-14, 5-11)",Active
4,CCCC[C@@H]1NC(=O)[C@H](CCCCN)NC(=O)[C@H](Cc2ccc(O)cc2)NC(=O)CNC(=O)[C@@H]2CSSC[C@H](NC1=O)C(=O)N[C@@H](Cc1cnc[nH]1)C(=O)N1CC[C@H](O)[C@H]1C(=O)N[C@H](C(=O)O)CSSC[C@H](NC(=O)[C@@H](NC(=O)CNC(=O)[C@@H]1CCC(=O)N1)C(C)C)C(=O)N2,Active
5,CC(C)C[C@@H]1NC(=O)[C@H](CCCCN)NC(=O)[C@H](Cc2ccc(O)cc2)NC(=O)CNC(=O)[C@@H]2CSSC[C@H](NC1=O)C(=O)N[C@@H](Cc1cccnc1)C(=O)N1CC[C@H](O)[C@H]1C(=O)N[C@H](C(=O)O)CSSC[C@H](NC(=O)[C@@H](NC(=O)CNC(=O)[C@@H]1CCC(=O)N1)C(C)C)C(=O)N2,Active
6,"CC(C)C[C@@H]1NC(=O)[C@H](CCCCN)NC(=O)[C@H](Cc2ccc(O)cc2)NC(=O)CNC(=O)[C@@H]2CSSC[C@H](NC1=O)C(=O)N[C@@H](Cc1ccc(O)cc1)C(=O)N1CC[C@H](O)[C@H]1C(=O)N[C@H](C(=O)O)CSSC[C@H](NC(=O)[C@@H](NC(=O)CNC(=O)[C@@H]1CCC(=O)N1)C(C)C)C(=O)N2 ([pGlu]GVCCGYKLCY[Pro(3S-OH)]C-OH; disulfide 4-13, 5-10)",Active
7,CC(C)[C@H](NC(=O)CNC(=O)[C@@H]1CCC(=O)N1)C(=O)N[C@H]1CSSC[C@@H](C(=O)O)NC(=O)[C@@H]2[C@@H](O)CCN2C(=O)[C@H](Cc2cnc[nH]2)NC(=O)[C@@H]2CSSC[C@H](NC1=O)C(=O)NCC(=O)N[C@@H](Cc1ccc(O)cc1)C(=O)N[C@@H](CCCCN)C(=O)N[C@@H](C1CCCCC1)C(=O)N2,Active
8,CC(C)C[C@@H]1NC(=O)[C@H](CCCCN)NC(=O)[C@H](CCC(=O)O)NC(=O)CNC(=O)[C@@H]2CSSC[C@H](NC1=O)C(=O)N[C@@H](Cc1cnc[nH]1)C(=O)N1CC[C@H](O)[C@H]1C(=O)N[C@H](C(=O)O)CSSC[C@H](NC(=O)[C@@H](NC(=O)CNC(=O)[C@@H]1CCC(=O)N1)C(C)C)C(=O)N2,inactive
9,"CC(C)C[C@@H]1NC(=O)[C@H](CCCCN)NC(=O)[C@H](CCC(N)=O)NC(=O)CNC(=O)[C@@H]2CSSC[C@H](NC1=O)C(=O)N[C@@H](Cc1cnc[nH]1)C(=O)N1CC[C@H](O)[C@H]1C(=O)N[C@H](C(=O)O)CSSC[C@H](NC(=O)[C@@H](NC(=O)CNC(=O)[C@@H]1CCC(=O)N1)C(C)C)C(=O)N2 ([pGlu]GVCCGQKLCH[Pro(3S-OH)]C-OH; disulfide 4-13, 5-10)",inactive
10,CC(C)C[C@@H]1NC(=O)[C@H](CCCCN)NC(=O)[C@H](Cc2ccc(O)cc2)NC(=O)CNC(=O)[C@@H]2CSSC[C@H](NC1=O)C(=O)N[C@@H](CCCNC(=N)N)C(=O)N1CC[C@H](O)[C@H]1C(=O)N[C@H](C(=O)O)CSSC[C@H](NC(=O)[C@@H](NC(=O)CNC(=O)[C@@H]1CCC(=O)N1)C(C)C)C(=O)N2,Active
11,COc1ccc(C[C@@H]2NC(=O)CNC(=O)[C@@H]3CSSC[C@H](NC(=O)[C@H](CC(C)C)NC(=O)[C@H](CCCCN)NC2=O)C(=O)N[C@@H](Cc2cnc[nH]2)C(=O)N2CC[C@H](O)[C@H]2C(=O)N[C@H](C(=O)O)CSSC[C@H](NC(=O)[C@@H](NC(=O)CNC(=O)[C@@H]2CCC(=O)N2)C(C)C)C(=O)N3)cc1,Active
12,"CC(C)C[C@@H]1NC(=O)[C@H](CCCCN)NC(=O)[C@H](Cc2ccc(O)cc2)NC(=O)CNC(=O)[C@@H]2CSSC[C@H](NC1=O)C(=O)N[C@@H](Cc1ccccc1)C(=O)N1CC[C@H](O)[C@H]1C(=O)N[C@H](C(=O)O)CSSC[C@H](NC(=O)[C@@H](NC(=O)CNC(=O)[C@@H]1CCC(=O)N1)C(C)C)C(=O)N2 ([pGlu]GVCCGYKLCF[Pro(3S-OH)]C-OH; disulfide 4-13, 5-10)",Active
13,CC(C)C[C@@H]1NC(=O)[C@H](CCCCN)NC(=O)[C@H](Cc2cccs2)NC(=O)CNC(=O)[C@@H]2CSSC[C@H](NC1=O)C(=O)N[C@@H](Cc1cnc[nH]1)C(=O)N1CC[C@H](O)[C@H]1C(=O)N[C@H](C(=O)O)CSSC[C@H](NC(=O)[C@@H](NC(=O)CNC(=O)[C@@H]1CCC(=O)N1)C(C)C)C(=O)N2,inactive
14,"CC(C)C[C@@H]1NC(=O)[C@H](CCCCN)NC(=O)[C@H](CCCCN)NC(=O)CNC(=O)[C@@H]2CSSC[C@H](NC1=O)C(=O)N[C@@H](Cc1cnc[nH]1)C(=O)N1CC[C@H](O)[C@H]1C(=O)N[C@H](C(=O)O)CSSC[C@H](NC(=O)[C@@H](NC(=O)CNC(=O)[C@@H]1CCC(=O)N1)C(C)C)C(=O)N2 ([pGlu]GVCCGKKLCH[Pro(3S-OH)]C-OH; disulfide 4-13, 5-10)",inactive
15,CC(C)C[C@@H]1NC(=O)[C@H](CCCCN)NC(=O)[C@H](Cc2ccc(O)cc2)NC(=O)CNC(=O)[C@@H]2CSSC[C@H](NC1=O)C(=O)N[C@@H](Cc1cnc[nH]1)C(=O)N[C@H](CC(=O)O)C(=O)N[C@H](C(=O)O)CSSC[C@H](NC(=O)[C@@H](NC(=O)CNC(=O)[C@@H]1CCC(=O)N1)C(C)C)C(=O)N2,inactive
16,"CC(C)C[C@@H]1NC(=O)[C@H](CCCCN)NC(=O)[C@H](CCCNC(=N)N)NC(=O)CNC(=O)[C@@H]2CSSC[C@H](NC1=O)C(=O)N[C@@H](Cc1cnc[nH]1)C(=O)N1CC[C@H](O)[C@H]1C(=O)N[C@H](C(=O)O)CSSC[C@H](NC(=O)[C@@H](NC(=O)CNC(=O)[C@@H]1CCC(=O)N1)C(C)C)C(=O)N2 ([pGlu]GVCCGRKLCH[Pro(3S-OH)]C-OH; disulfide 4-13, 5-10)",inactive
17,"CC(C)C[C@@H]1NC(=O)[C@H](CCCCN)NC(=O)[C@H](Cc2ccc(O)cc2)NC(=O)CNC(=O)[C@@H]2CSSC[C@H](NC1=O)C(=O)N[C@@H](Cc1c[nH]c3ccccc13)C(=O)N1CC[C@H](O)[C@H]1C(=O)N[C@H](C(=O)O)CSSC[C@H](NC(=O)[C@@H](NC(=O)CNC(=O)[C@@H]1CCC(=O)N1)C(C)C)C(=O)N2 ([pGlu]GVCCGYKLCW[Pro(3S-OH)]C-OH; disulfide 4-13, 5-10)",Active
18,CC(C)C[C@@H]1NC(=O)[C@H](CCCCN)NC(=O)[C@H](Cc2ccc(O)cc2)NC(=O)CNC(=O)[C@@H]2CSSC[C@H](NC1=O)C(=O)N[C@@H](Cc1cccc3ccccc13)C(=O)N1CC[C@H](O)[C@H]1C(=O)N[C@H](C(=O)O)CSSC[C@H](NC(=O)[C@@H](NC(=O)CNC(=O)[C@@H]1CCC(=O)N1)C(C)C)C(=O)N2,Active
19,CC(C)C[C@@H]1NC(=O)[C@H](CCCCN)NC(=O)[C@H](Cc2ccc(O)cc2)NC(=O)CNC(=O)[C@@H]2CSSC[C@H](NC1=O)C(=O)N[C@@H](Cc1ccco1)C(=O)N1CC[C@H](O)[C@H]1C(=O)N[C@H](C(=O)O)CSSC[C@H](NC(=O)[C@@H](NC(=O)CNC(=O)[C@@H]1CCC(=O)N1)C(C)C)C(=O)N2,Active
20,CC(C)C[C@H]1CC(=O)N[C@H]2CSSC[C@H](NC(=O)[C@@H](NC(=O)[C@@H](NC(=O)CNC(=O)[C@@H]3CCC(=O)N3)C(C)C)CSSC[C@@H](C(=O)O)NC(=O)[C@@H]3[C@@H](O)CCN3C(=O)[C@H](Cc3cnc[nH]3)NC2=O)C(=O)NCC(=O)N[C@@H](Cc2ccc(O)cc2)C(=O)N[C@@H](CCCCN)C(=O)N1,Active
21,"COc1ccc(C[C@@H]2NC(=O)CNC(=O)[C@@H]3CSSC[C@H](NC(=O)[C@H](CC4CCCCC4)NC(=O)[C@H](CCCCN)NC(=O)[C@H](Cc4ccc(O)cc4)NC2=O)C(=O)N[C@@H](Cc2c[nH]c4ccccc24)C(=O)N2CC[C@H](O)[C@H]2C(=O)N[C@H](C(=O)O)CSSC[C@H](NC(=O)[C@@H](NC(=O)CNC(=O)[C@@H]2CCC(=O)N2)C(C)C)C(=O)N3)cc1 ([pGlu]GVCCGY(Me)YK[Cha]CW[Pro(3S-OH)]C-OH; disulfide 4-14, 5-11)",Active
22,CC(C)C[C@@H]1NC(=O)[C@H](CCCCN)NC(=O)[C@H](Cc2ccc(O)cc2)NC(=O)CNC(=O)[C@@H]2CSSC[C@H](NC1=O)C(=O)N[C@@H](Cc1cnc[nH]1)C(=O)N1CC[C@H](O)[C@H]1C(=O)N[C@H](C(=O)O)CSSC[C@@H](NC(=O)[C@@H](NC(=O)CNC(=O)[C@@H]1CCC(=O)N1)C(C)C)C(=O)N2,inactive
23,CC(C)C[C@@H]1NC(=O)[C@H](CCCCN)NC(=O)[C@H](Cc2ccc(O)cc2)NC(=O)CNC(=O)[C@@H]2CSSC[C@H](NC1=O)C(=O)N[C@@H](Cc1cnc[nH]1)C(=O)N1CC[C@H](O)[C@H]1C(=O)N[C@@H](C(=O)O)CSSC[C@H](NC(=O)[C@@H](NC(=O)CNC(=O)[C@@H]1CCC(=O)N1)C(C)C)C(=O)N2,inactive
24,"CC(C)[C@H](NC(=O)CNC(=O)[C@@H]1CCC(=O)N1)C(=O)N[C@H]1CSSC[C@@H](C(=O)O)NC(=O)[C@@H]2[C@@H](O)CCN2C(=O)[C@H](Cc2cnc[nH]2)NC(=O)[C@@H]2CSSC[C@H](NC1=O)C(=O)NCC(=O)N[C@@H](Cc1ccc(O)cc1)C(=O)N[C@@H](CCCCN)C(=O)N[C@@H](C(C)C)C(=O)N2 ([pGlu]GVCCGYKVCH[Pro(3S-OH)]C-OH; disulfide 4-13, 5-10)",inactive
